# Compound activity from PubChem.
# Hsp70 activator: Hsp70 transcriptional activators, primary screen, cell-based, HeLa, Hsp70 promoter luciferase, luminescence, 10 µM | 0.04% of 200,000 active | AID 1203, 2008 | activation, % at 10 µM | HeLa Hsp70 promoter luciferase reporter; scaled: vehicle 0, proteasome-inhibitor control 100%;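 active = activation above the mean across all tested compounds plus 3 SD, cutoff set per campaign, cut at about 5.5% in these data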;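 also: 100% = MG132 at 30 µM as the positive control and 0% = DMSO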
# RBBP9 inhibitor: human RBBP9 inhibitors, primary screen, biochemical, fluorescence polarization, FP-Rh probe, HTS. 0.2% of 220,000 active. inhibition, % at 7.94 µM. Serine hydrolase RBBP9 (Homo sapiens), O75884. recombinant RBBP9;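 active = inhibition above the campaign mean of all tested compounds plus 3 SD, cut at about 14% in these data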;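 also: plate controls were DMSO wells with RBBP9 for no effect and wells lacking RBBP9 protein for full effect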
#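 System: RBBP9 protein / Quantity: 2.5 µM RBBP9 dispensing solution, before mixing / Also added: Serine-hydrolase probe FP-Rh, 375 nM pre-mixing / Dosing: 7.94 µM single dose, 0.794% DMSO / Timing: enzyme-compound preincubation 30 min, then probe labeling 45 min, 25 °C / Signal: FP readout at 525/598 nm / Controls: DMSO-treated enzyme wells and wells lacking RBBP9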
# p97 inhibitor: inhibitors of human p97 ATPase, primary screen, biochemical; Transitional endoplasmic reticulum ATPase (Homo sapiens), P55072; recombinant p97 ATPase, Kinase-Glo ATP luminescence, 3 h; inhibition, % at 8 µM; 0.42% of 220,000 active; AID 1481, 2009; in the data active = inhibition above about 15%;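 also: 0% = DMSO vehicle and 100% = wells lacking enzyme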
# Target sequence (P55072 whole entry, looked up): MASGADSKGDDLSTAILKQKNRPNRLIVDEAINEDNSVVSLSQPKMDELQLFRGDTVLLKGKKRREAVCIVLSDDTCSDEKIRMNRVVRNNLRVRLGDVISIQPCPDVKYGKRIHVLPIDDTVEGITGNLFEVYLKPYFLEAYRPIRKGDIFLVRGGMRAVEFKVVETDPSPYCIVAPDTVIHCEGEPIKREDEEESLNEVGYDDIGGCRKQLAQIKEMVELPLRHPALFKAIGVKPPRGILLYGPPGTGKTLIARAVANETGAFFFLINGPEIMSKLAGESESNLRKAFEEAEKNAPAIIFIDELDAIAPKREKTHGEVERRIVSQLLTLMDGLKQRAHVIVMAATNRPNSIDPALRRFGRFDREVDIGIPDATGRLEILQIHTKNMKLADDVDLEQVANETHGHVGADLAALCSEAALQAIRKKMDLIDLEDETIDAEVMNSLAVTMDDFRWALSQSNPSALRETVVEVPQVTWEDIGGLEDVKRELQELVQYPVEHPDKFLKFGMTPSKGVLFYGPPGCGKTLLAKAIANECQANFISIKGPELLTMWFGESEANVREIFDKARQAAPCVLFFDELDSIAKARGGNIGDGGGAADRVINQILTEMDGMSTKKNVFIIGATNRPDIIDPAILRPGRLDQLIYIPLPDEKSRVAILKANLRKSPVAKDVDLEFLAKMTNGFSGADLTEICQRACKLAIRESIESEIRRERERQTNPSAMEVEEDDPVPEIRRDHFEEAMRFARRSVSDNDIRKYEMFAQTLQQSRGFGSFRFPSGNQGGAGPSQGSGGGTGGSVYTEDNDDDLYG
# PKD1 kinase inh: inhibitors of human PKD1 kinase, biochemical, fluorescence polarization; PKD1 kinase fluorescence polarization assay; inhibition, % (concentration not given with the values); 0.056% of 200,000 active; in the data active = inhibition above about 50%
# PP1 inh: PP1-alpha phosphatase inhibitors, primary screen, counter-screen for PP5 inhibitor project, biochemical, fluorescence, OMFP substrate, single point. Serine/threonine-protein phosphatase PP1-alpha catalytic subunit (Homo sapiens), P62136. purified PP1alpha. inhibition, % at 6.7 µM. 0.9% of 320,000 active. AID 2235, 2010;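 active = inhibition above the mean inhibition of all tested compounds plus 3 SD, computed separately for each screening campaign, cut at about 15% in these data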
# PP5 inh: PP5 phosphatase inhibitors, primary screen, biochemical, fluorescence. inhibition, % at 6.7 µM. AID 1987, 2009. 0.18% of 320,000 active. Serine/threonine-protein phosphatase 5 (Homo sapiens), P53041. purified PP5c, OMFP substrate fluorescence;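 active = inhibition above the campaign's mean inhibition across all tested compounds plus 3 SD, cut at about 9.5% in these data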;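 also: 0% = DMSO only and 100% = 100 µM cantharidin control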
# RBBP9 inh conf: human RBBP9 inhibitors, retest, confirmation, biochemical, fluorescence polarization, FP-Rh probe, triplicate; shares compounds with RBBP9 inhibitor; recombinant RBBP9; inhibition, % at 7.94 µM; 36% of 410 active; AID 1537, 2009;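 active = inhibition above the hit cutoff derived for the primary screen, cut at about 15% in these data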;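 also: 0% = RBBP9 with DMSO and 100% = wells lacking RBBP9 protein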
# Numbers without * were called inactive; . = not tested or not shown. Compounds with a hit are over-represented: about 1.5% of the library has one in this group of screens.
SMILES,Hsp70 activator,RBBP9 inhibitor,p97 inhibitor,PKD1 kinase inh,PP1 inh,PP5 inh,RBBP9 inh conf
CCOc1ccc(NC(=O)c2ccc3c(c2)OCCO3)cc1S(=O)(=O)N(CC)CC,.,.,.,.,-6,-2,.
O=c1c2ccccc2nc(/C=C/c2cccnc2)n1Cc1ccccc1,0,15*,2,-3,.,.,55*
COc1cc2ncnc(NCCCN3CCOCC3)c2cc1OC,.,15*,5,.,-7,2,7
CCCN(CCC)S(=O)(=O)c1ccc(C(=O)Nc2nnc(-c3cc(OC)cc(OC)c3)o2)cc1,0,-7,3,-10,-3,-2,.
O=C(Cn1nnc(-c2ccccc2)n1)N/N=C/c1ccco1,0,-11,5,2,0,3,.
CCCCCCN(C(=O)CCCCCN1C(=O)NC(c2ccc(Cl)cc2)C(C(=O)OCc2ccccc2)=C1C)C(C(=O)NCCCC)c1ccc(OCC(=O)OC)c(C(=O)OC)c1 (stereo unspecified),0,-8,-4,2,.,.,.
CN(C(=O)/C=C/c1ccco1)c1ccccc1C(=O)O,0,17*,5,0,-1,1,5
COc1ccc(CC(=O)Oc2ccc(C)cc2Br)cc1OC,.,.,.,.,4,3,.
N#Cc1ccsc1NC(=O)CSc1ncn[nH]1,1,15*,2,0,-5,-2,2
CC(C)C[C@H](NC(=O)c1nc[nH]c1C(=O)NCC(=O)OCc1ccccc1)C(=O)OCc1ccccc1,.,.,.,.,9,2,.
Oc1ccc(Nc2nc3ccccc3nc2Nc2ccc(O)cc2)cc1,1,21*,11,4,2,6,37*
C/C=C/CSc1nc2c(c(=O)[nH]c(=O)n2C)n1C(C)C,0,15*,-1,5,0,2,4
NNc1nnc2c3cc(F)ccc3n(Cc3ccccc3)c2n1,.,20*,7,.,8,3,5
CCc1nnc(NC(=O)c2ccc(S(=O)(=O)N(CCOC)CCOC)cc2)o1,0,9,-1,-7,4,1,.
O=C(CNC(=O)C12CC3CC(CC(C3)C1)C2)N/N=C\c1ccccn1,0,-2,5,-2,1,0,.
O=C(CSc1ccc2nnc(CCNC(=O)c3ccccc3)n2n1)Nc1ccc(F)cc1F,.,.,.,.,-3,-2,.
CC(C)(C)N1CCC1C(N)=O (stereo unspecified),.,18*,10,.,-2,0,2
CC(C)N=C(N)N=C(N)Nc1ccc(Cl)cc1,.,.,.,.,1,3,.
Cc1csc(=O)n1CCC(=O)OCC(=O)Nc1cc([N+](=O)[O-])ccc1Cl,.,.,.,.,-8,2,.
O=C1c2ccccc2C(=O)N1CCN1CCc2ccccc21,0,17*,0,-2,2,-1,9
Cc1cc(=O)[nH]c2c(N=Nc3ccc(O)cc3)c(N)nn12,0,23*,3,2,.,.,34*
COc1cc(-n2nnnc2SCC(=O)N2CCN(c3ccc(F)cc3)CC2)c(OC)cc1Cl,0,16*,10,-3,.,.,5
Cc1cc(C)nc(Sc2c(C)nn(-c3ccccc3)c2C)n1,0,15*,1,1,-1,2,0
Cn1c(N2CCOCC2)nc2c1c(=O)n(Cc1ccc(Cl)c(Cl)c1)c(=O)n2C,0,18*,-6,-11,-1,-1,4
CCCCCCCC1CC(CSC(=N)N)OC1=O (stereo unspecified),0,23*,1,-2,-3,2,6
O=S(=O)(c1cccs1)N1CN(Cc2ccco2)c2nc3ccccc3nc21,.,34*,5,.,3,-1,0
CN(C)c1ccc(NC(=O)Nc2csc3ccccc23)cc1,.,19*,1,.,-4,3,58*
O=C(Nc1nnc(C2=COCCO2)o1)c1cccc([N+](=O)[O-])c1,.,.,.,.,-5,0,.
CCCC[C@H]1COCCS(=O)(=O)N1Cc1ccc(Br)cc1,.,.,.,.,10,3,.
